Source: PubChem BioAssay
hIAP act: increases human intestinal alkaline phosphatase activity; P09923; purified human IAP, CDP-Star luminescence, 30 min; hits give high values; 1 = vehicle-only enzyme, 0 = enzyme-free background; activation factor at 10 µM; actives 0.16% (n = 330,000); AID 2524;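 active means activation factor of the enzyme at least 2-fold when tested at 20 µM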
Target sequence (P09923 whole entry, looked up): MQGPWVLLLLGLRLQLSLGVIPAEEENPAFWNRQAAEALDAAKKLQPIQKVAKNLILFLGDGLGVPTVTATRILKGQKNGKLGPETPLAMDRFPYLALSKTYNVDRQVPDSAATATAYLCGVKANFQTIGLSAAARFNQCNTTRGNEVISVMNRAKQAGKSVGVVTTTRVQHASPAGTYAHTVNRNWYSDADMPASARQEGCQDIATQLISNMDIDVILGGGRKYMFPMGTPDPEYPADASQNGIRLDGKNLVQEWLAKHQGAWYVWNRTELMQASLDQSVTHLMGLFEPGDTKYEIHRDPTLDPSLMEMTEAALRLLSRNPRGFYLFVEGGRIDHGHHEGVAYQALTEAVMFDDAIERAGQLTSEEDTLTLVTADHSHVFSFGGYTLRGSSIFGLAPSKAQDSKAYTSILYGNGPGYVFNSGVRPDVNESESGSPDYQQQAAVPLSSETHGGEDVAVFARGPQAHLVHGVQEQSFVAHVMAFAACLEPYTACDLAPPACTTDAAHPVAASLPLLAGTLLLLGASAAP
hIAP inh: human IAP inhibition; P09923; purified IAP, CDP-Star luminescence, 30 min; inhibition, % at 10 µM; actives 0.12% (n = 330,000);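 active means inhibition reaching a set limit with compound at 10 µM in the primary screen, cut at about 35% in these data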
bIAP inhibitor: blocks bovine intestinal alkaline phosphatase activity; purified bovine IAP, CDP-star luminescence, 30 min; inhibition, % at 20 µM; 190,000 tested, under 10 active; AID 1019;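 active means over 50% inhibition of intestinal alkaline phosphatase at 20 µM in the single-dose screen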
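Incubation: 30 min reaction at room temperature / Material: purified bovine intestinal alkaline phosphatase (IAP) enzyme / Input: enzyme at 1/65,000,000 dilution / Dosing: 20 µM single dose / Signal: CDP-star luminescence signal / Reagent: CDP-star chemiluminescent phosphatase substrate, 30 µM final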
mIAP act: increases mouse intestinal alkaline phosphatase activity | actives 0.24% (n = 330,000) | activation factor at 10 µM | muIAP, CDP-Star luminescence, 30 min; hits give high values; 1 = vehicle-only enzyme signal, 0 = enzyme-free wells;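 active means activation factor of at least 2 at 20 µM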
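Assay system: mouse IAP enzyme; reagent: chemiluminescent substrate CDP-Star; dosing: test compounds delivered from DMSO solution; schedule: 30 min at room temperature; measured by: luminescence from enzymatic CDP-Star hydrolysis; controls: DMSO-only wells and no-enzyme negative control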
bIAP act: increases bovine intestinal alkaline phosphatase activity. AID 1016. actives 0.17% (n = 200,000). activation factor at 20 µM. purified bovine IAP, CDP-star luminescence, 30 min; hits give high values; fold of DMSO-control signal, blank-subtracted;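 active means activation factor of 2 or more at 20 µM, a signal rise over negative controls twice the positive control's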
mIAP block: mouse IAP inhibition. inhibition, % at 10 µM. actives 0.2% (n = 330,000). purified mouse IAP, CDP-Star luminescence, 30 min;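 active means inhibition of at least 40% at 10 µM in the primary screen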
hIAP act confirm: human IAP activation confirmation. actives 10% (n = 880). purified IAP, CDP-Star luminescence, 30 min; hits give low values. activation (%Activity, negative = activation), % at 8.3 µM. AID 434926. shares compounds with hIAP act;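 active means at least twofold enzyme activation in any of six single-dose repeats, which the averaged readout prints as negative percent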
Numbers stand for hits; – = inactive; · = no result shown. In the library only some 0.77% were active in any assay of this set; here they are far more common.

SMILES	hIAP act	hIAP inh	bIAP inhibitor	mIAP act	bIAP act	mIAP block	hIAP act confirm
CCOc1ccc(C(C)NC(=S)NC2CCCCC2)cc1 (stereo not drawn)	–	–	–	–	–	–	·
O=C(NNC(=S)NC(=O)c1ccccc1)c1cccnc1	2.48	–	·	–	·	–	-320.1
CCCCCCCC(=O)Nc1cc(C(=O)NCCC)ccc1N1CCC2(CC1)CC(c1ccccc1)=NO2	–	–	·	–	·	–	·
O=c1c(O[C@@H]2O[C@H](CO)C(O)C2O)c(-c2ccc(O)c(O)c2)oc2cc(O)cc(O)c12 (stereo partly drawn)	–	59	·	–	·	–	–
CCCCCCc1nc(C(N)=O)c2[nH]c(=O)n(-c3ccccc3F)c2n1	2.1	–	·	–	·	–	–
O=c1c(OC2OC(CO)C(O)C(O)C2O)c(-c2ccc(O)c(O)c2)oc2cc(O)cc(O)c12 (stereo not drawn)	–	56	–	–	–	–	–
Cc1ccc(-n2c(-c3ccc(Cl)cc3)n[nH]c2=S)c(C)c1	–	–	·	–	·	–	·
CSC1=C(C#N)C(c2ccccc2Cl)C(C(C)=O)=C(C)N1 (stereo not drawn)	–	35	–	–	–	–	–
CC(CN1CCC(n2nccc2NC(=O)CCCc2ccccc2)CC1)c1ccccc1 (stereo not drawn)	2.04	–	·	–	·	–	–
CN(Cc1ccc2ccccc2c1)C(=O)c1ccc(C(F)(F)F)cc1	–	–	·	–	·	–	·
Cc1ccc(NC(=O)CCC(=O)NNC(=S)Nc2ccc(F)cc2)c(C)c1	–	–	·	–	·	–	·
Cc1ccc(C(=O)NNC(=O)CCCCC(=O)NNC(=O)c2ccc(C)cc2)cc1	2.31	–	·	–	·	–	–
Cn1cc(C(=O)Nc2ccc(Cl)cc2)c(C(F)(F)F)n1	–	–	–	–	–	–	·
Cc1cc(=O)[nH]c(SCC(=O)c2ccc(O)c(O)c2)n1	–	43.3	·	–	·	–	–
O=C(NNC(=S)NC(=O)c1ccc(F)cc1)c1ccncc1	2.1	–	·	–	·	–	–
c1ccc(Nc2ccnc(Nc3ccccc3)n2)cc1	2.77	–	·	–	·	–	-43.5
CSc1ccccc1NC(=O)c1cc(-c2cccnc2)nc2ccc(Br)cc12	–	–	–	–	–	–	·
CCCCOCCCN1CC(=O)N2[C@@H](Cc3c([nH]c4ccccc34)C2(C)C)C1=O	–	–	·	–	·	–	·
COC(=O)CCC(=O)Nc1ccc2oc3c(c2c1)CCCC3	–	42.4	·	–	·	–	–
CN(CC(=O)Nc1ccccc1F)CC(=O)Nc1ccc(F)c(F)c1F	2.11	–	–	–	–	–	–
Cc1cnc(C(=O)OCC(=O)NCc2ccc3c(c2)OCO3)cn1	–	–	–	–	–	–	·
CSCCC(NS(=O)(=O)c1ccc(C)cc1)C(=O)NNC(=O)c1csc(N2CCOCC2)n1 (stereo not drawn)	2.03	–	·	–	·	–	–
Fc1ccc(N2N=C(c3cccs3)CC2c2ccccc2)cc1 (stereo not drawn)	–	–	–	–	–	–	·
Cc1ccc(SCc2nc3ccccc3n2CC(=O)Nc2c(C)cccc2C)cc1	–	–	–	–	–	–	·
CCn1c2ccccc2c2cc(/C=N/n3c(-c4cc(C)[nH]n4)n[nH]c3=S)ccc21	2.1	–	·	–	·	–	–
SMILES	hIAP act	hIAP inh	bIAP inhibitor	mIAP act	bIAP act	mIAP block	hIAP act confirm
C=CCn1c(O)c(N=Nc2ccccc2O)c2ccccc21	2.2	–	·	–	·	–	–
O=C(COc1ccc2c3c(c(=O)oc2c1)CCCC3)N1CCN(c2ccccc2)CC1	–	36.9	·	–	·	–	–
CCCOc1ccc(C(=O)NNC(=S)NC(C)=O)cc1	2.18	–	–	–	–	–	–
CCOC(=O)C1=C(N)n2c(s/c(=C/c3ccco3)c2=O)=C(C(=O)OC)C1c1ccco1 (stereo not drawn)	·	·	–	·	–	·	·
C[C@@H]1O[C@@H](Oc2c(-c3ccc(O)c(O)c3)oc3cc(O)cc(O)c3c2=O)[C@H](O)[C@H](O)[C@H]1O	–	36	·	–	·	–	–
O=C(C1CCN(C2CC(=O)N(c3cccc(Cl)c3)C2=O)CC1)N1CCCC1 (stereo not drawn)	2.94	–	–	–	–	–	–
Cc1ccc(NC(=O)c2[nH]cnc2C(=O)NN)cc1	2.1	–	–	–	–	–	–
Cn1c(C(=O)N2CCCC(C(=O)NCc3cccs3)C2)cc2sccc21 (stereo not drawn)	–	38	–	–	–	–	–
CC(=O)NNc1ncnc2c1cnn2-c1ccccc1	3.04	–	–	–	–	–	–
CN(C)S(=O)(=O)c1cccc(NC(=S)NNC(=O)c2cc3ccccc3cc2O)c1	2.6	–	·	–	·	–	–
Cn1nccc1C(=O)N1CCN(c2ccccc2F)CC1	–	46.5	·	–	·	–	–
O=C1CCCc2ccccc2N1	–	–	–	–	–	–	·
COc1ccc(C(=O)O)c(O)c1	–	–	·	–	·	–	·
COc1ccc(C(=O)Nc2cccc3c2C(=O)NC3=O)cc1S(=O)(=O)N1CCOCC1	–	35.9	–	–	–	–	-85.1
COC(=O)c1ccc(OC(=O)/C=C/c2ccco2)cc1	–	–	·	–	·	–	·
COc1ccc2nc(NNC(=O)c3cc(=O)c4ccccc4o3)sc2c1	2.24	–	–	–	–	–	–
Cc1ccc(NC(=O)C2CC(=O)n3c(nc4ccccc43)N2)cc1 (stereo not drawn)	–	–	–	–	–	–	·
COc1cc(CNCc2ccccn2)ccc1OCc1ccc(Cl)cc1	–	–	–	–	–	–	·
CSc1ccccc1NC(=O)c1csc(C)c1	–	35.1	·	–	·	–	–
COc1ccc(-c2sc3ccc(N4CCOCC4)cc3c2-c2ccc(OC)c(F)c2)cc1	–	–	·	–	·	–	·
COc1ccc(-n2cc(CNCc3cccnc3)c(-c3cccc(F)c3)n2)cc1	–	–	–	–	–	–	·
Cn1c(SCC(=O)NC2CCCC2)nnc1-c1ccccn1	–	–	·	–	·	–	·
COc1cc(CN2CCNC(=O)C2CC(=O)N2CCc3ccccc3C2)cc(OC)c1 (stereo not drawn)	–	–	–	–	–	–	·
CC(=O)c1ccc(S(=O)(=O)Nc2cccc(-c3ccc(N4CCOCC4)nn3)c2)cc1	–	–	·	–	·	–	·
